Laboratory results taken from ChEMBL document CHEMBL1142893, “Synthesis and biological evaluation of novel 5(H)-phenanthridin-6-ones, 5(H)-phenanthridin-6-one diketo acid, and polycyclic aromatic diketo acid analogs as new HIV-1 integrase inhibitors” (Bioorg Med Chem, 2007).
Calls of active or inactive are those of the source. The rule behind the calls is not given here.

Key:
[1] = target: T1, Human immunodeficiency virus type 1 integrase (Human immunodeficiency virus 1, UniProt Q7ZJM1); assay: Inhibition of HIV1 integrase 3'-end processing activity
Summary of the method: (§1)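 Wild-type integrase at 200 nM final was preincubated with inhibitor for 30 min at 30 °C. Reaction buffer: 50 mM NaCl, 1 mM HEPES pH 7.5, EDTA, dithiothreitol, 10% glycerol, 7.5 mM MnCl₂, 0.1 mg/mL BSA, 10 mM 2-mercaptoethanol, 10% DMSO, 25 mM MOPS pH 7.2.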

[2] = target: T1, Human immunodeficiency virus type 1 integrase; assay: Inhibition of HIV1 integrase strand transfer activity; summary of the method: as §1
[3] = tested on: PBMC; assay: Cytotoxicity against human PBMC after 6 days; type: cell-based; conditions: 144 h; for IC50: Homo sapiens, PBMC
Summary of the method: (§2)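 Uninfected cells (CEM leukemia cells; PBMC from whole blood of healthy donors) cultured with or without compound for 6 days. Afterwards cells were stained with Trypan blue and counted for proliferation and viability. Values reflect effects on cell growth.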

[4] = tested on: Vero; assay: Cytotoxicity against Vero cells after 3 days; type: cell-based; conditions: Chlorocebus sabaeus, 72 h
[5] = tested on: Human immunodeficiency virus 1; assay: Antiviral activity against HIV1 LAI replication in human PBMC after 5 days; type: functional, organism-based; conditions: for EC50 / EC90: Human immunodeficiency virus 1, LAI, 120 h
Summary of the method: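 PBMC (10⁷ cells/flask) stimulated 3 days with phytohemagglutinin, then infected with HIV-1 LAI at 100 50% tissue culture infective doses. Cultures were kept 5 days with compound at serial 1-log dilutions. Cells were removed by centrifugation (400g, 10 min, 4 °C), and the clarified supernatant was assayed for reverse transcriptase activity.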

[6] = tested on: Human immunodeficiency virus 1; assay: Antiviral activity against HIV1 LAI replication in MOLT4 cells; type: functional, organism-based; conditions: Human immunodeficiency virus 1, LAI, MOLT-4
[7] = tested on: CCRF-CEM; assay: Cytotoxicity against human CEM cells after 6 days; type: cell-based; conditions: 144 h; for IC50: Homo sapiens, CCRF-CEM; summary of the method: as §2
[8] = Selectivity index, ratio of EC50 for HIV1 LAI to IC50 for human PBMC; type: functional

T1 sequence (Q7ZJM1 whole entry): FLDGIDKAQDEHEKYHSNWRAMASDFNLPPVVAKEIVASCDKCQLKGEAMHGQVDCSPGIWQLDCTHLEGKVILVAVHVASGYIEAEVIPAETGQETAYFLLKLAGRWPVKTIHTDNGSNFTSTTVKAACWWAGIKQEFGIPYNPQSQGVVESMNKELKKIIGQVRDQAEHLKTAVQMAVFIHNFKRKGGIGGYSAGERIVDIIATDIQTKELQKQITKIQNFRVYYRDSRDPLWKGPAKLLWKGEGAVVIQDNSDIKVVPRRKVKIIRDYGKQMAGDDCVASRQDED

Structure (SMILES) | IC50 [1] | IC50 [2] | also measured
O=C(O)C(=O)CC(=O)c1ccc2ccc3cccc4ccc1c2c34 | 7 µM | 0.53 µM | 
Cc1cccc2c1[nH]c(=O)c1ccc(C(F)(F)F)cc12 | 449 µM | 109 µM | 
O=C(O)C(=O)CC(=O)c1cc(OCc2ccccc2)cc(OCc2ccccc2)c1 |  |  | Activity ([3]; human, pbmc): Not Active; Activity [4]: Not Active; Activity [5]: inactive; EC50 [6]: 5.7 µM; Activity ([7]; human, ccrf-cem): Not Active
O=C(O)C(=O)CC(=O)c1ccc2cc3ccccc3cc2c1 | 32 µM | 13 µM | 
COC(=O)c1ccccc1-c1ccc(C(=O)CC(=O)C(=O)O)cc1[N+](=O)[O-] | 26 µM | 7 µM | 
Cc1ccc2oc3nc(C)c(C(=O)CC(=O)C(=O)O)cc3c(=O)c2c1 | 92 µM | 16 µM | 
N#Cc1cccc(CNc2ccc3[nH]c(=O)c4ccccc4c3c2)c1 | > 500 µM | > 500 µM | 
CC(=O)Nc1ccc2[nH]c(=O)c3ccccc3c2c1 | > 500 µM | 500 µM | 
Cc1cc(C)c2[nH]c(=O)c3ccc(C#N)cc3c2c1 | > 500 µM | > 500 µM | 
O=C(O)c1ccc2[nH]c(=O)c3ccccc3c2c1 | > 500 µM | 203 µM | 
O=C(O)C(=O)CC(=O)c1ccc2c(c1)[nH]c(=O)c1ccccc12 | 400 µM | 65 µM | 
O=C(O)C(=O)CC(=O)c1cc2ccccc2c2ccccc12 | 9 µM | 0.38 µM | IC50 [3]: 83.5 µM; IC50 [4]: > 100 µM; EC50 [5]: 83.7 µM; EC90 [5]: > 100 µM; IC50 [7]: 73.1 µM
Cc1cccc2c1[nH]c(=O)c1ccc(C#N)cc12 | > 500 µM | 500 µM | 
Nc1ccc2[nH]c(=O)c3ccccc3c2c1 | 206 µM | 267 µM | 
CCNc1ccc2[nH]c(=O)c3ccccc3c2c1 | > 500 µM | > 500 µM | 
O=C(O)C(=O)CC(=O)c1ccc(Br)c(CC(=O)c2ccccc2)c1 | > 500 µM | > 500 µM | 
O=C(O)C(=O)CC(=O)c1ccc2ccccc2c1 | 54 µM | 7 µM | 
O=C(O)C(=O)CC(=O)c1ccc(N2CCOCC2)cc1 | > 100 µM | 23 µM | 
Cc1cccc2c1[nH]c(=O)c1cc(C#N)ccc12 | > 500 µM | > 500 µM | 
O=C(O)C(=O)CC(=O)c1ccc2ccc3ccccc3c2c1 | 25 µM | 2.7 µM | IC50 [3]: 81 µM; IC50 [4]: > 100 µM; EC50 [5]: 8 µM; EC90 [5]: 72.8 µM; Selectivity index [8]: 10; IC50 [7]: 56.4 µM
COc1ccc2[nH]c(=O)c3ccccc3c2c1 | > 500 µM | 500 µM | 

Structure (SMILES) | IC50 [1] | IC50 [2] | also measured
Cc1cc(C)c2[nH]c(=O)c3ccccc3c2c1 | 1000 µM | > 1000 µM | 
COC(=O)C(=O)CC(=O)c1ccc(-c2ccccc2C(=O)OC)c([N+](=O)[O-])c1 | 102 µM | 27 µM | 
O=C(O)C(=O)CC(=O)c1c2ccccc2cc2ccccc12 | 54 µM | 1.7 µM | IC50 [3]: > 100 µM; IC50 [4]: > 100 µM; EC50 [5]: > 100 µM; EC90 [5]: > 100 µM; IC50 [7]: > 100 µM
Cc1nc2oc3ccccc3c(=O)c2cc1C(=O)CC(=O)C(=O)O | > 100 µM | 35 µM | 
N#Cc1ccc(CNc2ccc3[nH]c(=O)c4ccccc4c3c2)cc1 | > 500 µM | > 500 µM | 
N#Cc1ccc(CN(Cc2ccc(C#N)cc2)c2ccc3[nH]c(=O)c4ccccc4c3c2)cc1 | 500 µM | 62 µM | 
Cc1ccc2cc(C(=O)CC(=O)C(=O)O)ccc2c1 | 11 µM | 3 µM | 
N#Cc1cccc(CN(Cc2cccc(C#N)c2)c2ccc3[nH]c(=O)c4ccccc4c3c2)c1 | > 500 µM | > 500 µM | 
O=c1[nH]c2ccc(C(F)(F)F)cc2c2ccccc12 | > 1000 µM | 900 µM | 
Cc1cn([C@H]2C[C@H](N=[N+]=[N-])[C@@H](CO)O2)c(=O)[nH]c1=O [ZIDOVUDINE] |  |  | IC50 [3]: > 100 µM; IC50 [4]: 50 µM; EC50 [5]: 0.00073 µM; EC90 [5]: 0.019 µM
O=c1[nH]c2ccc(S(=O)(=O)c3ccccc3)cc2c2ccccc12 | > 500 µM | 415 µM | 
O=C(Nc1ccc2[nH]c(=O)c3ccccc3c2c1)c1ccccc1 | > 500 µM | > 500 µM | 
O=C(O)C(=O)CC(=O)c1ccc2c(ccc3ccccc32)c1 | 23 µM | 4.8 µM | IC50 [3]: > 100 µM; IC50 [4]: 10.8 µM; EC50 [5]: 26.6 µM; EC90 [5]: > 100 µM; IC50 [7]: 16.2 µM
N#Cc1ccc2[nH]c(=O)c3ccccc3c2c1 | > 500 µM | 400 µM | 
Cc1cc(C)c2[nH]c(=O)c3cc(C#N)ccc3c2c1 | 300 µM | 333 µM | 
Cc1cccc2c1[nH]c(=O)c1ccccc12 | > 1000 µM | > 1000 µM | 
O=c1[nH]c2ccc(Cl)cc2c2ccccc12 | 500 µM | 100 µM | 
O=c1[nH]c2ccc(Br)cc2c2ccccc12 | 225 µM | 78 µM | 
Cc1cc(C)c2[nH]c(=O)c3ccc(C(F)(F)F)cc3c2c1 | > 500 µM | > 500 µM | 
COC(=O)C(=O)CC(=O)c1ccc(Br)c(CC(=O)c2ccccc2)c1 | > 500 µM | > 500 µM | 
